SIAE primary: blocks human sialic acid acetylesterase | inhibition, % at 9.66 µM | 370,000 tested, 0.69% active | SIAE FP-Rh probe binding, fluorescence polarization;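 active = inhibition above a cutoff: mean of compounds within the control limits plus 3 SD of those, cut at about 17% in these data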;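 note: 0% = plate median of compound wells and 100% = probe without SIAE protein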
TCR CD3 inh: human TCR-CD3 binding inhibition; inhibition, % at 9.4 µM; 360,000 tested, 0.37% active; TAMRA-labeled TCR probe fluorescence, biochemical; AID 651800; in the data active = inhibition above about 19%;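 note: recombinant mutant TCR 2C K166C tagged with TAMRA read by polarization; 0% = receptor in buffer alone and 100% = receptor with positive control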
PRMT1 inh: blocks human protein arginine methyltransferase 1; inhibition, % at 2.79 µM; recombinant PRMT1, activity-based probe fluorescence polarization; 370,000 tested, 1.3% active;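 active = inhibition above about 21% made by adding two undisclosed values, limit read from the data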
HTRA1 inhibitor: blocks human HTRA1 serine peptidase. recombinant HTRA1, FP-rhodamine activity-based probe, fluorescence polarization. inhibition, % at 5.96 µM. 340,000 tested, 0.5% active; in the data active = inhibition above about 36%;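 note: 0% = enzyme with DMSO and 100% = wells lacking enzyme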
Target sequence (Q92743 whole entry, looked up): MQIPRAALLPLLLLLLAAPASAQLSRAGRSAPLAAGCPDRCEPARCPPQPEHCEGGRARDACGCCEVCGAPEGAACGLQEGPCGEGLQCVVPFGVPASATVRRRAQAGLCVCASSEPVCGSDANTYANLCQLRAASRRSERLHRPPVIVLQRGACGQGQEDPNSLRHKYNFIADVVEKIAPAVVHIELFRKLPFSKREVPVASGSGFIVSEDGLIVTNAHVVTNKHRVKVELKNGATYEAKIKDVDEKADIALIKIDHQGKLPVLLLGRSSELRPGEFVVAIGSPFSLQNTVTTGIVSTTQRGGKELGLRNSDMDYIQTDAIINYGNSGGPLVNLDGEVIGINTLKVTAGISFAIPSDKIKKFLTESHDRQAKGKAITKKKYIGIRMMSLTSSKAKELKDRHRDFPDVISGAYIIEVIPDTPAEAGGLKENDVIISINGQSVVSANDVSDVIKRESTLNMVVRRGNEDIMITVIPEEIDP
mABHD4 FP: inhibitors of mouse ABHD4; purified mABHD4, FP-Rh probe fluorescence polarization; inhibition, % at 8.92 µM; 370,000 tested, 0.54% active; AID 720543;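 active = inhibition exceeding the mean over every tested compound plus 3 SD, cut at about 30% in these data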;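 note: 0% = plate median of compound wells and 100% = S159A mutant with DMSO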
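Test system: mABHD4 protein | Buffer or medium: HEPES pH 7.0 buffer, 150 mM NaCl, 0.01% Pluronic F-127 | Probe or stimulus: FP-Rh fluorescent activity-based probe, added after compound pre-incubation | Timing: Pre-incubation 45 min, probe exposure 60 min, at 25 °C | Technique: Fluorescence polarization, excitation 525 nm, emission 598 nm, BODIPY TMR filters | Repeats: Single well per compound (singlicate)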
ABHD4 confirm: ABHD4 (mouse) inhibition, FP confirmation. shares compounds with mABHD4 FP. purified mABHD4, FP-Rh probe fluorescence polarization. inhibition, % at 8.92 µM. 1,800 tested, 55% active. AID 720658;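 active = mean inhibition across replicates above the hit cutoff set in the primary screen, cut at about 30% in these data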;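 note: 0% = wild-type ABHD4 with DMSO and 100% = catalytically dead S159A mutant with DMSO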
Starred values were filed as active, the others as inactive; . = no result given. A selection: hits, their analogues and other compounds. The true share with any hit is near 2.7%.

SMILES	SIAE primary	TCR CD3 inh	PRMT1 inh	HTRA1 inhibitor	mABHD4 FP	ABHD4 confirm
N#CC1=C(N)Oc2cc(N)ccc2C1c1ccccc1Cl (stereo not given)	1	0	4	3	30*	-4
CCCCn1c(N)c(N(CC(C)C)C(=O)c2ccc(N3C(=O)CCC3=O)cc2)c(=O)[nH]c1=O	2	-2	-1	-2	35*	4
COc1ccc2ccccc2c1-c1c(C(=O)c2ccc(Br)cc2)[nH]c(N)c1C(=O)NC1CCCCC1	1	.	-7	.	-3	.
CCC/C=N/Nc1nc2ccccc2s1	7	-9	7	28	50*	17
C(=C\c1ccccc1)/CN1CCN(C(c2ccccc2)c2ccccc2)CC1	2	0	-1	-6	95*	4
Nc1ccc2c(c1)N1CCN=C1S2	10	5	1	5	5	.
O=C1CC(Nc2ccc(N3CCOCC3)cc2)C(=O)N1CCc1ccccc1 (stereo not given)	17	-1	6	12	33*	4
N#C/C(=C(/O)c1ccc2c(c1)OCO2)c1nc2cc(C(F)(F)F)ccc2s1	2	1	2	-1	33*	10
COc1ccc(C(=O)NC(=S)SCC(=O)O)cc1	8	11	2	1	6	.
CCc1cc(C(=O)N=Nc2c(O)[nH]c3ccc([N+](=O)[O-])cc23)c2ccccc2n1	2	8	1	7	40*	41*
CC(C)CN1CCC1(C)C(=O)Nc1cc(-c2ccccc2)nn1C (stereo not given)	2	-2	-2	.	6	.
COc1ccccc1CNC(=O)C(CCSC)NC(=O)c1cccc(S(=O)(=O)N2CCOCC2)c1 (stereo not given)	-3	-4	7	-4	7	.
COc1ccc(C)cc1NS(=O)(=O)c1ccc2c(c1)CCN2C(C)=O	6	1	2	4	1	.
CCc1c(O)nc(SCC(=O)Nc2ccccc2OC)n(-c2ccccc2C)c1=O	7	-12	16	-5	-5	.
Cc1ccc(C)c(NC(=O)C(C)N2C(=O)c3ccccc3C2=O)c1 (stereo not given)	-2	0	0	0	-3	.
COc1ccc(NS(=O)(=O)c2cccs2)cc1S(=O)(=O)N1CCOCC1	-3	14	-3	1	-2	.
Cc1cc(N/N=C/c2cccc(F)c2)nc(NCc2ccccc2)n1	-4	10	-3	-25	39*	39*
Nc1[nH]n2c(=O)cc(-c3ccccc3)nc2c1N=Nc1ccc(S(N)(=O)=O)cc1	-8	-7	6	14	32*	37*
O=C(CCCn1c(=S)[nH]c2cc3c(cc2c1=O)OCO3)NCc1ccccc1Cl	3	12	-2	6	-13	.
NC(=S)NN=Cc1nccc2c(N)cccc12	6	4	18	16	36*	44*
CN(C)c1ccc(N=Nc2ccc(S(=O)(=O)O)cc2)c2ccccc12	0	-4	14	26	56*	60*
Cc1ccc(C(=O)COC(=O)C2CC3CCCC(C2)C3=O)cc1[N+](=O)[O-] (stereo not given)	-1	-2	0	-7	42*	3
C[C@H]1[C@@H](N(C)Cc2cccs2)CC[C@@]23CCCN2C(=O)CCC[C@@H]13	7	.	-3	.	8	.
COc1ccc(-n2c(=O)[nH]c3cc(C(=O)NCCc4ccccc4)ccc3c2=O)cc1OC	-5	-2	2	-7	-2	.
COc1ccc(NC(=O)CN2CCN(CC(=O)Nc3ccc(OC)cc3)CC2)cc1	3	-1	-1	6	0	.
SMILES	SIAE primary	TCR CD3 inh	PRMT1 inh	HTRA1 inhibitor	mABHD4 FP	ABHD4 confirm
COc1ccc(C(=O)Nc2cc3c(cc2C(=O)O)OCCCO3)c(OC)c1	-30	5	0	-16	35*	55*
NC(Cc1ccc(Cl)cc1)c1csc(Nc2ccc(C(F)(F)F)cn2)n1 (stereo not given)	-2	6	-2	.	32*	30*
Cc1cc(NN=Cc2ccccn2)nc2ccccc12	2	-4	-3	.	43*	27
CCOc1ccc2nc(NC(=O)Nc3ccccc3)sc2c1	4	0	-2	1	-5	.
Cc1cn([C@H]2C[C@H](O)[C@@H](CNC=O)O2)c(=O)[nH]c1=O	5	-4	4	2	-1	.
Cn1c2ccccc2c2cc(/C=N/NC(=O)c3cc(O)cc(O)c3)ccc21	-22	12	2	-41	-30	.
O=C1NCN(c2ccccc2)C12CCN(CCCC(c1ccc(F)cc1)c1ccc(F)cc1)CC2	3	-9	-2	-10	32*	37*
O=Cc1cc(OCc2ccccc2)ccc1[B-](F)(F)F	8	5	-7	0	45*	43*
C[C@H](NC(=O)[C@@H]1CCCN1C(=O)[C@@H]1CCCN1C(=O)c1cccc2ccccc12)c1ccccc1	0	-6	0	.	1	.
CN(C)c1ccc(N=C/C=C2\N(C)c3ccccc3C2(C)C)cc1	-4	-1	24*	19	32*	8
Cc1ccc(CN2C(=O)N/C(=C\c3ccc(-c4ccc(C(=O)O)cc4C)o3)C2=O)cc1	0	6	1	5	43*	40*
CCOc1cc(CNc2ccc3c(c2)OCCO3)cc(Br)c1OC	7	-2	2	1	10	.
CCN(CC)S(=O)(=O)c1ccc(O)c(NC(=O)COc2ccc(S(=O)(=O)N3CCOCC3)cc2)c1	-9	1	7	0	-9	.
CCCCOc1ccc2c(c1)C(=O)c1cc(O)ccc1-2	9	5	2	35	44*	54*
CCOc1ccc(-n2c(SCC(=O)NN=Cc3ccc(C(=O)O)cc3)nnc2-c2cccnc2)cc1	-5	.	0	.	-4	.
CCOC(=O)C1=C(C)OC(N)=C(C#N)C1c1ccccc1 (stereo not given)	5	-5	1	0	9	.
C[n+]1c2n(c3ccccc31)N=C(c1ccc(-c3ccccc3)cc1)CS2	-2	6	5	2	1	.
Cc1ccc(C)c(OCCC(=O)OCC(=O)NC(=O)NC2CCCC2)c1	-1	7	0	5	-3	.
COc1ccc(-c2sc3cc4c(cc3c2C#CC2(N)CCCCC2)OCO4)cc1	0	-1	-2	-49	32*	30*
COc1ccc(C2=NN(C(=O)CCC(=O)O)C(c3ccccc3F)C2)cc1 (stereo not given)	-1	5	-2	-4	-1	.
COc1cc(/C=C2\SC(=S)N(Nc3ccccc3)C2=O)cc(OC)c1OC	2	-1	8	-11	33*	40*
Cc1cc(-c2nc3cccnc3s2)ccc1NS(=O)(=O)c1cccs1	-4	-1	-1	-13	46*	-2

Compound activity deposited in PubChem by The Scripps Research Institute Molecular Screening Center.
